Screening data as filed in PubChem.
HCT116 PTEN-null: growth suppression of PTEN-null HCT116, primary screen, cell-based, CellTiter-Glo; actives 1.2% (n = 140,000); HCT116 PTEN-null viability, 60 h; active compounds read low; viability, % at 10 µM;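 active = viability at or below a set limit, 4 SD under the median of all tested compounds, cut at about 3.7% in these data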;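 also: PTEN knockout HCT116 line with beta catenin targeted HCT116 as companion control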
HUVEC prolif 384: inhibitors of HUVEC proliferation, primary screen, cell-based, 384-well; CellTiter-Glo luminescence, 72 h; active compounds read low; actives 1.1% (n = 86,000); AID 648, 2007; viability, % at 10 µM (by protocol);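 active = viability at or below 30%; inactive = viability above 30%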;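 also: 100% = median luminescence of DMSO-only cell control wells on each plate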
H69AR inhibit: proliferation blockers of H69AR lung cancer cells, primary screen, cell-based, human, 86K library; H69AR lung tumor viability, ATP luminescence, 72 h; active compounds read low; viability, % at 10 µM; actives 6% (n = 85,000); AID 598, 2007;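 active = viability at or below 40%; inactive = viability above 40%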;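 also: multidrug resistant small cell line overexpressing MRP-1 efflux transporter; 100% = mean luminescence of untreated control wells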
Lung fibro prol: antiproliferative effect on LL 47 fibroblasts – human, LL 47 cells, CellTiter-Glo luminescence, primary screen; AID 719, 2007; LL 47 human lung fibroblast viability, ATP luminescence; active compounds read low; actives 1.1% (n = 85,000); viability, % at 10 µM;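 active = viability at or below 50% in the single dose screen; inactive = viability above 50%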;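 also: compound exposure lasted 72 h before the ATP readout; 100% = median luminescence of untreated cell-only wells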
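test system = LL 47 human lung fibroblasts | amount = 1,150 fibroblasts seeded per well | medium = 15% FBS in IMEM | times = overnight cell rest, 72 h compound treatment at 37 °C | measured by = CellTiter-Glo luminescence measuring cellular ATP | read-out = viability percentage against median untreated-cell control | benchmarks = cell-only wells, no compound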
bCat KO growth: primary screen for growth suppressors in beta-catenin knockout HCT116 cells (colon tumor, human); HCT116 beta-catenin knockout viability, CellTiter-Glo, 60 h; active compounds read low; viability, % at 10 µM; actives 1.5% (n = 140,000); AID 818, 2007;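 active = viability at or under a set limit, the compound median less 4 SD, cut at about 6% in these data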;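 also: 0% = Hyamine 1622 control at 20 µM and 100% = untreated cell control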
* hit, by the source's call; / = no result shown. Many of the other results were omitted from the sample, so hits are more common in it than they were.

SMILES	HCT116 PTEN-null	HUVEC prolif 384	H69AR inhibit	Lung fibro prol	bCat KO growth
CCN(CC)c1ccc2cc(C(C)=O)c(=O)oc2c1	103.4	106.9	89.1	99.4	100.6
CCOC(=O)N1CCN(C(=O)C(C)N(c2ccc(Oc3ccccc3)cc2)S(C)(=O)=O)CC1 (stereo not given)	44.7	111.2	33.6*	/	49.1
Cc1cc(=O)n2c3c(sc2n1)C(=O)N(Cc1ccccc1)C3=O	91.3	73.5	1.1*	67.3	95.4
CN1CCN(C(=O)c2ccc(COc3ccc(Cl)cc3Cl)cc2)CC1	77.4	12.9*	75.0	86.2	77.8
C=CCn1nc([N+](=O)[O-])nc1Sc1cccc2cccnc12	1.8*	/	/	/	2.1*
CCn1c(=N)n(CC(O)COc2cccc(C)c2)c2ccccc21 (stereo not given)	39.7	87.3	76.3	71.5	31.8
CCOC(=O)N1CCN(C(=O)C2CCC(CNS(=O)(=O)c3ccc(Cl)cc3)CC2)CC1 (stereo not given)	104.4	96.6	82.3	97.0	104.2
CCOc1ccc2noc3c2c1C(=O)c1ccccc1-3	76.5	/	/	/	77.9
COC(=O)CC(N)c1ccc(OC)c2ccccc12 (stereo not given)	100.0	100.0	92.4	100.4	102.0
COCCn1nnnc1C(c1cccc(C#N)c1)N1CCCCCC1 (stereo not given)	82.0	96.7	80.8	98.1	90.2
CC(C)CCn1c(SCC(N)=O)nc2c1c(=O)n(C)c(=O)n2C	93.2	100.1	39.1*	93.0	92.1
CC(C)Cn1c(C(C)C)nc([N+](=O)[O-])c1Sc1ccc(Cl)cn1	62.9	77.6	18.8*	55.3	76.5
COc1ccc(/C=C/C(=O)c2ccc3c(c2)OCCO3)cc1[N+](=O)[O-]	46.1	/	/	/	52.4
O=C1c2cc([N+](=O)[O-])cc3cc([N+](=O)[O-])cc(c23)C(=O)N1c1ccccn1	5.7	/	/	/	15.5
N#Cc1c(NC(=O)CSc2nc(N)cc(=O)[nH]2)sc2c1CCCCCC2	77.5	94.7	79.3	87.6	60.0
CCCCOc1cccc(C(=O)N(Cc2cccs2)C2CCS(=O)(=O)C2)c1 (stereo not given)	81.5	95.8	37.3*	93.4	79.0
CCCCC1CCC(C(=O)NCc2ccc3c(c2)OCO3)CC1 (stereo not given)	87.4	105.5	97.8	102.7	87.0
CCOC(=O)/C(C#N)=N\Nc1ccc(S(=O)(=O)Nc2nc(C)cc(C)n2)cc1	101.8	/	/	/	91.2
CCCCOc1ccccc1NC(=O)c1ccco1	98.5	94.0	82.3	99.2	95.8
O=C1c2ccccc2OC2(C=Cc3ccccc3O2)N1Cc1ccccc1 (stereo not given)	21.8	62.4	11.6*	93.2	17.1
COc1ccc(-c2cc(C(=O)Nc3cc(C)nn3-c3ccccc3)no2)cc1	74.0	81.3	63.9	88.1	89.8
O=C(Nc1ccc2c(c1)OCO2)c1ccc2nc[nH]c2c1	103.9	83.6	90.4	97.2	97.6
S=c1[nH]nc(COc2ccc3c(c2)OCO3)n1-c1ccccc1	99.8	93.1	37.4*	97.7	92.7
CCOC(=O)CC(=O)CSc1nc2ccc(C)cc2cc1C#N	24.8	100.1	3.2*	96.2	30.8
O=Cc1ccccc1Oc1ccccc1	92.8	/	/	/	90.7
SMILES	HCT116 PTEN-null	HUVEC prolif 384	H69AR inhibit	Lung fibro prol	bCat KO growth
O=C1CC(N(CCc2ccccc2)C(=S)Nc2ccccc2)C(=O)N1c1ccc(Br)cc1 (stereo not given)	2.8*	/	/	/	1.9*
COc1cc(/C=C2\C(=O)N(CCC#N)N=C2C)c(Br)cc1OC(C)C	76.8	69.0	16.4*	84.9	84.2
Cc1ccc(OCc2n[nH]c(=S)n2C2CCCCC2)cc1	87.1	94.2	36.6*	100.0	88.7
CCc1cccc(CC)c1NC(=O)c1ccccc1CCc1ccccc1	80.1	/	/	/	80.5
COc1ccc(NC(=O)C2CCC(=O)N2S(=O)(=O)c2ccc(C)cc2)c(OC)c1 (stereo not given)	94.3	103.3	99.7	100.5	96.7
CN(c1cccc(Cl)c1)S(=O)(=O)c1cccc(C(=O)Nc2ccc3c(c2)CCC3)c1	48.5	/	/	/	36.9
CCN1CCN(c2ccc(NC(=O)c3ccc4c(c3)[nH]c(=O)n4Cc3ccc(F)cc3)cc2)CC1	1.8*	/	/	/	3.4*
O=C(Nc1nnc(C2CC2)s1)C1Cc2ccccc2CN1S(=O)(=O)c1ccccc1F (stereo not given)	16.7	67.3	50.1	83.4	20.0
Oc1nc(Nc2cccc(Cl)c2)sc1/C=C1\C=Nc2ccccc21	67.7	/	/	/	69.9
COc1ccc(CN(CCC(c2ccccc2)c2ccc(OC(C)C)cc2)C(=O)CCl)cc1OC (stereo not given)	1.5*	/	/	/	1.5*
